Source: PubChem BioAssay
RORA act: activators of orphan receptor RORA, primary screen, cell-based, luminescence; Nuclear receptor ROR-alpha (Homo sapiens), P35398; CHO-K1 Gal4-RORA LBD luciferase reporter; percent increase over mock-subtracted basal signal; activation, % at 10 µM; 65,000 compounds, 1.5% hits;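 active means activation above the mean of all tested compounds plus 3 SD, cut at about 49% in these data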;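 further: 0% = DMSO-treated RORA cells and 100% = added signal equal to DMSO minus mock-transfected cells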
S1P1 ag pot: S1P1 agonists and agonism potentiators, primary screen, cell-based, primary and confirmation screens, CRE-bla reporter | Sphingosine 1-phosphate receptor 1 (Homo sapiens), P21453 | S1P1 CRE-bla cells, forskolin, beta-lactamase FRET, potentiator mode; S1P1 agonist co-added at EC20, 2 nM; 100% = saturating reference agonist, 0% = basal | activation, % at 9.5 µM | 56,000 compounds, 0.57% hits;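 active means activation above a cutoff set at the mean activation of all tested compounds plus 3 SD, cut at about 54% in these data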;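 further: forskolin at 4 µM as EC80 and the EC20 agonist is SEW2871; 100% = SEW2871 at its EC100 plus forskolin at EC80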
Target sequence (P21453 whole entry, looked up): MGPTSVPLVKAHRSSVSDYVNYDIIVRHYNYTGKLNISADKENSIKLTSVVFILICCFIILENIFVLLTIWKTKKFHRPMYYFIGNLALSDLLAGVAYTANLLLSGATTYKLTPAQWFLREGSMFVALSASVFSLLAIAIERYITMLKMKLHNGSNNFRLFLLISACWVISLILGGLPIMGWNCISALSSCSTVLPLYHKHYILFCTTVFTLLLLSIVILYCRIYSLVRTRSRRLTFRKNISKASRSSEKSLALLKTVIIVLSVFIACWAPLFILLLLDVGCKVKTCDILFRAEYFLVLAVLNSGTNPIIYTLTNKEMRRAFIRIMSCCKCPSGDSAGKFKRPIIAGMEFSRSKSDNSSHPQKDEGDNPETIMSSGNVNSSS
M1 agonist: M1 muscarinic receptor agonists, primary screen, CHO-M1 cells, Fluo-4 calcium, agonist mode; Muscarinic acetylcholine receptor M1; B-score at 10 µM; Fluo-4 calcium fluorescence; active compounds read high; 64,000 compounds, 3% hits;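 active means fluorescence rise, raw or as B-score row- and column-corrected plate score, outside the 99.7% band of its plate's samples, either direction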
M1 antag: antagonists of rat M1 muscarinic receptor; Muscarinic acetylcholine receptor M1 (Rattus norvegicus), P08482; B-score at 10 µM; 64,000 compounds, 3.4% hits; CHO-M1 cells, Fluo-4 calcium, ACh EC80 antagonist mode; active compounds read low;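 active means calcium fluorescence response, raw or row-and-column corrected B-score, differing from the plate sample mean either way at a set confidence level, mostly lower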
S1P3 ag: human S1P3 receptor agonists, primary screen, cell-based, primary and confirmation, NFAT-BLA reporter. 60,000 compounds, 0.1% hits. AID 373, 2006. S1P3 NFAT-BLA reporter cells, agonism, FRET ratio; relative to 1 µM S1P, basal subtracted. activation, % at 4.5 µM;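 active means activation above the screen-wide mean plus 3 SD, cut at about 4.5% in these data, passing the limit was not always enough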
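Material: Human S1P3 NFAT-BLA reporter CHO cells | Incubation: Overnight plating, 4 h compound 37 °C, 2 h substrate RT | Signal: FRET β-lactamase substrate fluorescence, excitation 405 nm, 460/535 nm emission ratio, background-subtracted | Compound: 4.5 µM final, single dose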
SF1 activator: activators of human SF-1, primary screen, cell-based, CHO-K1, Gal4-SF-1 LBD, luciferase luminescence. Steroidogenic factor 1 (Homo sapiens), Q13285. CHO-K1 Gal4-SF-1 LBD luciferase reporter; % increase over DMSO SF-1-specific signal. activation, % at 10 µM. 65,000 compounds, 1.9% hits;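 active means activation above the mean activation of all tested compounds plus 3 SD, cut at about 50% in these data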
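Assay system: CHO-K1 cells co-transfected with Gal4 DBD–human SF-1 LBD, 5xGal4 luciferase reporter; doses: 10 µM only; incubation: 20 h compound exposure at 37 °C after 1 h cell settling; signal: luciferase light emission; evaluation: percent activation versus DMSO; repeats: one test per compound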
Starred values were filed as active, the others as inactive; · = no result shown. A selection: hits, their analogues and other compounds. The true share with any hit is near 8.8%.

SMILES | RORA act | S1P1 ag pot | M1 agonist | M1 antag | S1P3 ag | SF1 activator
C=CCN1CCN(C(c2cc(OC)ccc2OC)c2nnnn2CC2CCCO2)CC1 (stereo not given) | -15.4 | 10.8 | 0.231 | -0.128 | 0.4 | 5.0
C=CCNc1nc(-c2ccc(OC)cc2OC)cs1 | 51.5* | 7.4 | -0.34 | 0.00622 | 0.2 | 102.5*
Cn1c(SCc2ccc(C#N)cc2Cl)nc2ccccc21 | 81.8* | 4.5 | 0.0397 | 0.0282 | -2.3 | 37.2
CCOc1ncccc1C(=O)Nc1ccc(-c2cn3ccsc3n2)cc1 | -20.7 | -34.9 | 1.89 | 0.00526 | 0.4 | -6.6
CCOc1ccc(-c2nc(-c3ccc(OC)c(OC)c3)no2)cc1OCC | -4.6 | · | 0.243 | -0.042 | -1.1 | -0.8
O=C(CSc1nc2ccccc2[nH]1)c1ccc2c(c1)OCO2 | 51.4* | -5.0 | -1.49 | -0.663 | -1.3 | 40.0
CN(C)/C=N/c1nc2ccc3c(c2s1)CCCC3 | 65.7* | -13.6 | 0.236 | -0.335 | 4.1 | 59.3*
c1ccc(N2CCN(c3ccccc3)C2c2cccs2)cc1 | 58.4* | 6.0 | 1.54 | -0.261 | -0.6 | 23.5
COc1ccccc1N1CCN(CCOc2c(OC)cccc2OC)CC1 | -25.7 | 19.6 | 1.35 | 2.53* | -4.5 | -19.8
COc1ccccc1N=c1scc(-c2ccc3c(c2)NC(=O)CO3)n1CC1CCCO1 (stereo not given) | -3.6 | 7.7 | 2.82 | -0.275 | 0.9 | -6.9
CCS(=O)(=O)Nc1cc(-c2nc3cccnc3s2)ccc1C | 31.9 | 1.4 | 0.643 | 0.135 | -1.0 | 71.0*
O=C(Nc1ncc(Cc2ccccc2)s1)C1CCCO1 (stereo not given) | 54.7* | -15.4 | 0.17 | -0.893 | -1.2 | 36.6
Cc1ccnc2ccc(-c3nc4ccccc4o3)cc12 | 45.8 | 20.1 | -0.0345 | 0.127 | -1.3 | 56.3*
Cc1ccc(S(=O)(=O)N2CCSC2c2ccco2)cc1 (stereo not given) | -4.9 | 7.4 | -0.0197 | -0.777 | -1.2 | -2.0
CC(NC(=O)c1ccc(F)cc1)C(c1cccs1)N1CCN(C)CC1 (stereo not given) | -14.1 | -12.7 | -0.432 | 0.224 | 0.0 | -5.2
COCCCN(C(C)=O)c1nc(-c2ccccc2)cs1 | 34.9 | -21.7 | 0.3 | -0.43 | -0.5 | 78.9*
COc1ccc(N/C(N)=N/c2nc(CSc3ccc(C)cc3)cc(=O)[nH]2)cc1 | 12.0 | 5.4 | -0.193 | -0.117 | -1.5 | 1.5
Cc1cc(N/C=C2\CCCCC2=O)no1 | -6.3 | 1.1 | 0.000547 | 0.164 | -0.7 | -13.4
O=C(CSc1ccc2nnc(-c3cccnc3)n2n1)N1CCc2ccccc21 | -6.2 | -13.0 | -2.91* | 0.381 | -0.6 | 12.9
Cc1cccc(N2CCN(C(=O)C3CCCN(S(=O)(=O)c4c(C)noc4C)C3)CC2)c1C (stereo not given) | -3.9 | 12.4 | -0.463 | 0.0747 | -0.7 | -12.0
O=C(Cn1cnc2c(nnn2Cc2ccc(Cl)cc2)c1=O)NCc1ccco1 | -12.9 | -10.2 | -0.0448 | -0.703 | 0.0 | 2.2
CCOC(=O)c1[nH]c2ccc(Br)cc2c1NC(=O)CCN1CCN(C(=O)OCC)CC1 | -6.7 | 6.1 | 2.6 | -0.504 | -3.5 | 1.8
CSCCC(NC(=O)COc1ccccc1)C(=O)N1CCN(c2ccccc2F)CC1 (stereo not given) | 22.5 | 4.8 | 1.05 | -0.242 | -1.2 | -2.9
Cn1c(-c2ccc3c(c2)OCO3)cnc1NC(=O)CCC(=O)NCCc1ccccc1 | -23.9 | 2.6 | -0.172 | 0.556 | -0.9 | 2.9
CC1CCc2nc(NC(=O)Cc3cccs3)sc2C1 (stereo not given) | 35.4 | 2.6 | -0.00474 | 0.156 | 0.5 | 63.1*
COc1ccc(N2CCN(CCNC(=O)c3ccc(NC(=O)C4CCCO4)cc3)CC2)cc1 (stereo not given) | 5.6 | · | -2.79* | -0.0134 | · | 9.6
O=C(COc1ncnc2ccccc12)c1ccc2c(c1)OCCO2 | -1.0 | -12.1 | -0.038 | 0.723 | -0.2 | 58.5*
